Reference: ChEMBL document CHEMBL4354849, “[1,2,5]Oxadiazolo[3,4-b]pyrazine-5,6-diamine Derivatives as Mitochondrial Uncouplers for the Potential Treatment of Nonalcoholic Steatohepatitis” (J Med Chem, 2020)
Calls of active or inactive are those of the source. The calls are words filed in the database; no cut-off is given here.

Columns and labels:
Mus musculus [1] = test: Improvement in liver fibrosis in Stelic C57BL/6 mouse model of streptozotocin-induced NASH assessed as improvement in inflammation score at 25 mg/kg/day, po administered in high-fat diet for 21 days; type: functional, organism-based
Summary of the method: (§1)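 STAM NASH model: male C57BL/6 mice got 200 µg streptozotocin subcutaneously at day 2 of life, then high-fat diet from 4 weeks. At 6 weeks they were randomized, 8 per group. Drug was mixed into the high-fat diet at 25 mg/kg/d for 21 days. Killed at 9 weeks by cardiac puncture under isoflurane. Food intake was measured per cage of 4 every 3–4 days.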

Mus musculus [2] = test: Effect on food intake in Stelic C57BL/6 mouse model of streptozotocin-induced NASH assessed as reduction in food intake at 25 mg/kg/day, po administered in high-fat diet for 21 days; type: ADME, organism-based; details: in vivo, 504 h; summary of the method: as §1
Mus musculus [3] = test: Improvement in liver fibrosis in Stelic C57BL/6 mouse model of streptozotocin-induced NASH assessed as liver fibrosis score at 25 mg/kg/day, po administered in high-fat diet for 21 days by Picrosirius ed staining based assay (reference value: 0.91 +/- 0.25); type: functional; summary of the method: as §1
[4] = Induction of mitochondrial uncoupling in rat L6 cells assessed as oxygen consumption rate measured over 90 mins by oxygen consumption rate by seahorse assay; type: mitochondria, Mitochondria
Mus musculus [5] = test: Improvement in liver fibrosis in Stelic C57BL/6 mouse model of streptozotocin-induced NASH assessed as effect on liver Gfap mRNA expression at 25 mg/kg/day, po for 21 days
Mus musculus [6] = test: Improvement in liver fibrosis in Stelic C57BL/6 mouse model of streptozotocin-induced NASH assessed as effect on liver MMP2 mRNA expression at 25 mg/kg/day, po administered in high-fat diet for 21 days; type: functional, organism-based
[7] = Drug level in C57BL/6J mouse quadricep muscle at 50 mg/kg, po measured after 1 hr by LC-MS analysis; type: ADME, organism-based, Quadriceps femoris; details: read-out: Drug uptake
Summary of the method: (§2)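 Male C57BL/6 mice, 12 weeks old, chow-fed, given a single 50 mg/kg oral gavage bolus in 90% methylcellulose/2% Tween80/8% DMSO. Killed by cervical dislocation at 1 h. Tissues were rinsed, snap-frozen, powdered and homogenized, then extracted into 90% acetonitrile/10% methanol. Quantified by LC-MS/MS against standards spiked into vehicle-treated tissue, normalized to tissue weight. n=3.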

Mus musculus [8] = test: Induction of energetic stress in Stelic C57BL/6 mouse model of streptozotocin-induced NASH assessed as effect on AMPK activity at 25 mg/kg/day, po administered in high-fat diet for 21 days by Western blot analysis; type: organism-based; details: in vivo, 504 h
Mus musculus [9] = test: Effect on ballooning in Stelic C57BL/6 mouse model of streptozotocin-induced NASH at 25 mg/kg/day, po administered in high-fat diet for 21 days; type: ADME, organism-based; details: in vivo, 504 h; summary of the method: as §1
Mus musculus [10] = test: Improvement in liver fibrosis in Stelic C57BL/6 mouse model of streptozotocin-induced NASH assessed as effect on liver Col1a1 mRNA expression at 25 mg/kg/day, po administered in high-fat diet for 21 days; type: functional, organism-based
Mus musculus [11] = test: Improvement in liver fibrosis in Stelic C57BL/6 mouse model of streptozotocin-induced NASH assessed as NAS score at 25 mg/kg/day, po administered in high-fat diet for 21 days (reference value: 4.6 +/- 0.7); type: functional; summary of the method: as §1
Mus musculus [12] = test: Improvement in liver fibrosis in Stelic C57BL/6 mouse model of streptozotocin-induced NASH assessed as effect on liver Tgfb1 mRNA expression at 25 mg/kg/day, po administered in high-fat diet for 21 days; type: functional, organism-based
Mus musculus [13] = test: Improvement in liver fibrosis in Stelic C57BL/6 mouse model of streptozotocin-induced NASH assessed as effect on liver Cd146 mRNA expression at 25 mg/kg/day, po for 21 days
[14] = Drug level in C57BL/6J mouse heart at 50 mg/kg, po measured after 1 hr by LC-MS analysis; type: ADME, organism-based; details: read-out: Drug uptake; summary of the method: as §2
Mus musculus [15] = test: Induction of hyperglycemia in Stelic C57BL/6 mouse model of streptozotocin-induced NASH at 25 mg/kg/day, po administered in high-fat diet for 21 days; type: organism-based; details: in vivo, 504 h; summary of the method: as §1
Mus musculus [16] = test: Effect on core body temperature in C57BL/6J mouse at 25 to 100 mg/kg, po measured 1 to 24 hrs post dose by rectal probe thermometer based assay; type: ADME, organism-based; details: in vivo
Summary of the method: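 Male C57BL/6 mice, 11 weeks old, given single oral gavage doses of 25, 50 or 100 mg/kg, or vehicle (90% methylcellulose/2% Tween80/8% DMSO). Core temperature was read by rectal probe thermometer at 1, 2, 4 and 24 h after dosing. n=5–6 per group.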

Mus musculus [17] = test: Induction of energetic stress in Stelic C57BL/6 mouse model of streptozotocin-induced NASH assessed as effect on AMPK-dependent ACC activity at 25 mg/kg/day, po administered in high-fat diet for 21 days by Western blot analysis; type: organism-based; details: in vivo, 504 h
Mus musculus [18] = test: Improvement in liver fibrosis in Stelic C57BL/6 mouse model of streptozotocin-induced NASH assessed as effect on plasma AST level at 25 mg/kg/day, po administered in high-fat diet for 21 days; type: functional, organism-based; summary of the method: as §1
Mus musculus [19] = test: Improvement in liver fibrosis in Stelic C57BL/6 mouse model of streptozotocin-induced NASH assessed as decrease in liver triglyceride content at 25 mg/kg/day, po administered in high-fat diet for 21 days; type: functional, organism-based; summary of the method: as §1
Mus musculus [20] = test: Improvement in liver fibrosis in Stelic C57BL/6 mouse model of streptozotocin-induced NASH assessed as reduction in plasma triglyceride at 25 mg/kg/day, po administered in high-fat diet for 21 days; type: functional, organism-based; summary of the method: as §1
[21] = Drug level in C57BL/6J mouse brain at 50 mg/kg, po measured after 1 hr by LC-MS analysis; type: ADME, organism-based; details: read-out: Drug uptake; summary of the method: as §2
Mus musculus [22] = test: Improvement in liver fibrosis in Stelic C57BL/6 mouse model of streptozotocin-induced NASH assessed as effect on serum ALT level at 25 mg/kg/day, po administered in high-fat diet for 21 days; type: functional, organism-based; summary of the method: as §1
Mus musculus [23] = test: Improvement in liver fibrosis in Stelic C57BL/6 mouse model of streptozotocin-induced NASH assessed as effect on liver Cd146 mRNA expression at 25 mg/kg/day, po administered in high-fat diet for 21 days; type: functional, organism-based
[24] = Drug level in C57BL/6J mouse kidney at 50 mg/kg, po measured after 1 hr by LC-MS analysis; type: ADME, organism-based; details: read-out: Drug uptake; summary of the method: as §2
Mus musculus [25] = test: Improvement in liver fibrosis in Stelic C57BL/6 mouse model of streptozotocin-induced NASH assessed as increase in plasma cholesterol at 25 mg/kg/day, po administered in high-fat diet for 21 days; type: functional, organism-based; summary of the method: as §1
Mus musculus [26] = test: Improvement in liver fibrosis in Stelic C57BL/6 mouse model of streptozotocin-induced NASH assessed as effect on liver alphaSMA mRNA expression at 25 mg/kg/day, po administered in high-fat diet for 21 days; type: functional, organism-based
Mus musculus [27] = test: Improvement in liver fibrosis in Stelic C57BL/6 mouse model of streptozotocin-induced NASH assessed as effect on liver Timp1 mRNA expression at 25 mg/kg/day, po administered in high-fat diet for 21 days; type: functional, organism-based
[28] = Drug level in C57BL/6J mouse liver at 50 mg/kg, po measured after 1 hr by LC-MS analysis; type: ADME, organism-based; details: read-out: Drug uptake; summary of the method: as §2
Mus musculus [29] = test: Improvement in liver fibrosis in Stelic C57BL/6 mouse model of streptozotocin-induced NASH assessed as effect on liver Gfap mRNA expression at 25 mg/kg/day, po administered in high-fat diet for 21 days; type: functional, organism-based
Mus musculus [30] = test: Improvement in liver fibrosis in Stelic C57BL/6 mouse model of streptozotocin-induced NASH assessed as improvement in pathologist derived steatosis score at 25 mg/kg/day, po administered in high-fat diet for 21 days; type: functional, organism-based; summary of the method: as §1
[31] = Drug level in C57BL/6J mouse white adipose tissue at 50 mg/kg, po measured after 1 hr by LC-MS analysis; type: ADME, organism-based; details: read-out: Drug uptake; summary of the method: as §2

EC50 [4]: 190 nM
concentration at 1 h [7]: 260 nM
concentration at 1 h [14]: 2090 nM
concentration at 1 h [21]: 850 nM
concentration at 1 h [24]: 4.83 µM
concentration at 1 h [28]: 13.4 µM
concentration at 1 h [31]: 2850 nM
SMILES: Fc1cccc(Nc2nc3nonc3nc2Nc2ccccc2F)c1
Activity (Mus musculus [1]): Active
Activity (Mus musculus [2]): Non-Toxic
Activity (Mus musculus [3]): 0.49
Activity (Mus musculus [5]): inactive
Activity (Mus musculus [6]): inactive
Activity (Mus musculus [8]): Non-Toxic
Activity (Mus musculus [9]): Non-Toxic
Activity (Mus musculus [10]): inactive
Activity (Mus musculus [11]): 3.9
Activity (Mus musculus [12]): inactive
Activity (Mus musculus [13]): inactive
Activity (Mus musculus [15]): Non-Toxic
Activity (Mus musculus [16]): Non-Toxic
Activity (Mus musculus [17]): Non-Toxic
Activity (Mus musculus [18]): inactive
Activity (Mus musculus [19]): Active
Activity (Mus musculus [20]): inactive
Activity (Mus musculus [22]): Active
Activity (Mus musculus [23]): inactive
Activity (Mus musculus [25]): inactive
Activity (Mus musculus [26]): inactive
Activity (Mus musculus [27]): inactive
Activity (Mus musculus [29]): inactive
Activity (Mus musculus [30]): inactive
